How the values were obtained:
[1] = melting temperature; fluorescence melt of hairpins on a sequencing array, two-state fit, raised by 9.35 °C to match UV melts; details: sodium 0.088 M
Procedure, shortened: (§1)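 Folding enthalpy and melting temperature were estimated with bootstrapped two-state fits and combined across four replicates by inverse-variance weighting, with fitted temperatures raised by 9.35 °C to match UV melts. The data were Cy3 fluorescence of library hairpins, with annealed Cy3 and quencher oligos, on a sequenced MiSeq flow cell in 50 mM Na-HEPES pH 8.0, 25 mM NaCl, imaged in 2.5 °C steps up to 60 °C and normalised to pre-quench Cy3 and control constructs.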

[2] = folding enthalpy; higher = less favourable; fluorescence melt of hairpins on a sequencing array, two-state fit; details: sodium 0.088 M
Procedure, shortened: as §1

Sequence	Tm [1] [°C]	folding enthalpy [2] [kcal/mol]
GCCACGCGAAAGCGAAGC ((..(((....)))..))	43.4	-11.2
GCCACGCGAAAGCGTTGC ((.((((....)))).))	57.6	-20.2
GCCACGGCGAAAGCCGGC (((..(((....))))))	49.1	-7.83
GCCACGGGAAACCACGGC (((..((....))..)))	46.5	-34.4
GCCACGGGAAACCATGGC ((((.((....)).))))	48.6	-47.8
GCCACGGGAAACCGCAGC ((..(((....)))..))	34.1	-17.4
GCCACTGGAAACAGCAGC ((..(((....)))..))	25.5	-11.8
GCCACTGGAAACAGCGGC (((.(((....))).)))	52.9	-42.6
GCCAGAGGAAACTCTGGC (((((((....)))))))	69.1	-44.8
GCCAGCGAAAGCTATGGC ((((((....)))..)))	55.3	-21.4
GCCAGCGAAAGCTGAGGC ((((((....)))..)))	53.5	-15.5
GCCAGCGGAAACACTGGC (((((.(....).)))))	52.8	-39.2
GCCAGGCGAAAGCATAGC ((.(.((....)).).))	37.8	-11.1
GCCAGGCGAAAGCCGCGC ((..(((....)))..))	58.4	-18
GCCAGGCGAAAGCGCGGC (((..((....))..)))	59.6	-18.6
GCCAGGCGAAAGCGTAGC ((.(.((....)).).))	38.9	-7.64
GCCAGGCGAAAGCGTTGC ((.(.((....)).).))	34.2	-16.6
GCCAGGCGAAAGCTAGGC (((..((....))..)))	61.3	-27.9
GCCAGGCGAAAGCTCGGC (((..((....))..)))	59.8	-38.4
GCCAGGCGAAAGCTTAGC ((.(.((....)).).))	32.3	-10.9
GCCAGGGGAAACCCCGAC (.(.(((....))).).)	32.6	-9.47
GCCAGGGGAAACCCCGGC (((.(((....))).)))	59.8	-38.6
GCCAGGGGAAACCCTAGC ((.((((....)))).))	41	-22.8

Sequence	Tm [1] [°C]	folding enthalpy [2] [kcal/mol]
GCCAGTCGAAAGACGGGC (((.(((....))).)))	68.6	-35
GCCAGTGGAAACACCAGC ((..(((....)))..))	33.1	-13.9
GCCAGTGGAAACACCGGC (((.(((....))).)))	49.6	-37.1
GCCAGTGGAAACATTGGC ((((.((....)).))))	50.8	-37
GCCAGTGGAAACGCTGGC (((((.(....).)))))	61	-41.8
GCCAGTGGAAACGTTGGC ((((..(....)..))))	48.2	-24.4
GCCATACGAAAGTAGGC (((.(((....))))))	52.6	-28.4
GCCATCACGAAAGTGGGC (((..(((....))))))	47.2	-19.4
GCCATCGAAAGATAAGGC ((((((....)))..)))	44.8	-23.5
GCCATCGAAAGATAGGGC ((((((....)))..)))	44.6	-27.4
GCCATCGAAAGATGCGGC ((((((....)))..)))	49.2	-16.6
GCCATCGAAAGATTGGC ((((((....))).)))	50.7	-30.3
GCCATCGAAAGATTTGGC ((((((....)))..)))	41.3	-24.1
GCCATGCGAAAGCCTCGC ((.(.((....)).).))	34	-6.86
GCCATGCGAAAGCGCGGC (((..((....))..)))	59.2	-20
GCCATGCGAAAGCGTAGC ((.(.((....)).).))	37	-11.2
GCCATGCGAAAGCGTTGC ((.(.((....)).).))	43.6	-18.1
GCCATGTCGAAAGACGGC (((..(((....))))))	51.5	-20.1
GCCATTCGAAAGAAGGC (((.(((....))))))	48.1	-25.6
GCCATTCGAAAGAAGGGC (((.(((....))).)))	59.4	-41
GCCATTGGAAACAGTGGC ((((.((....)).))))	50.7	-45.3
GCCCACACGAAAGTGGGC (((..(((....))))))	68	-26.4
GCCCACCGAAAGGTCGGC (((.(((....))).)))	53.5	-40.4

Sequence	Tm [1] [°C]	folding enthalpy [2] [kcal/mol]
GCCCACCGAAAGGTTGGC (((.(((....))).)))	55.3	-42.5
GCCCACGAAAGTGCCGGC ((((((....)))..)))	46.6	-16.1
GCCCACGAAAGTGCGGC ((((((....))).)))	63.3	-29.5
GCCCACGAAAGTGGAGGC ((((((....)))..)))	52.5	-15.5
GCCCACGCGAAAGCGGGC (((..(((....))))))	61.8	-11.9
GCCCACGGAAACGCAGGC (((..((....))..)))	39.6	-17.8
GCCCACGGAAACGCGAGC ((.(.((....)).).))	28	-14.7
GCCCACGGAAACGTAGGC (((.(((....))).)))	48.4	-30.6
GCCCAGCGAAAGCAGAGC ((.(.((....)).).))	41.2	-10.9
GCCCAGCGAAAGCCGCGC ((.(.((....)).).))	45.7	-10.1
GCCCAGCGAAAGCGGCGC ((.(.((....)).).))	64.5	-17
GCCCAGGGAAACCCAGGC (((..((....))..)))	44.4	-25.6
GCCCAGGGAAACCCGAGC ((.(.((....)).).))	28.3	-6.87
GCCCAGGGAAACCCGGAC (.((.((....)).)).)	28.6	-4.63
GCCCATCGAAAGATTGGC (((.(((....))).)))	47.8	-27.3
GCCCATGCGAAAGCAGGC (((..(((....))))))	50.8	-13.8
GCCCATTCGAAAGAAGGC (((..(((....))))))	33	-15.8
GCCCCACGAAAGTGGGC (((.(((....))))))	65.5	-10.9
GCCCCAGGAAACCGAGGC (((.(.(....).).)))	32.6	-16.3
GCCCCAGGAAACTGGGAC (.(((((....))))).)	46.1	-15.6
GCCCCATCGAAAGATGGC (((..(((....))))))	37.9	-7.75
GCCCCCGAAAGGGCTGGC ((((((....)))..)))	61.8	-16.2
GCCCCCGAAAGGGTAGGC ((((((....)))..)))	55.9	-23.3

Sequence	Tm [1] [°C]	folding enthalpy [2] [kcal/mol]
GCCCCCGAAAGGGTGGGC ((((((....)))..)))	63.2	-27.8
GCCCCCGCGAAAGCGGGC (((..(((....))))))	34.8	-4.3
GCCCCGCGAAAGCACGGC (((..((....))..)))	41.6	-18.3
GCCCCGCGAAAGCCGAGC ((.(.((....)).).))	32.1	-11.3
GCCCCGCGAAAGCCGTGC ((.(.((....)).).))	27.7	-15.5
GCCCCGCGAAAGCGCAGC ((..(((....)))..))	40.3	-7.42
GCCCCGCGAAAGCGGCGC ((.((((....)))).))	59.7	-16.6
GCCCCGCGAAAGCTGCGC ((.(.((....)).).))	36.6	-13.6
GCCCCGCGAAAGCTGGGC ((((.((....)).))))	68.8	-39.2
GCCCCTCGAAAGAGCGGC (((.(((....))).)))	49.8	-33
GCCCCTGCGAAAGCAGGC (((..(((....))))))	42.4	-4.68
GCCCCTGGAAACAAGGGC ((((.((....)).))))	46.1	-28.8
GCCCCTGGAAACAGGAGC ((.((((....)))).))	47.5	-30.6
GCCCGACGAAAGTCGGC (((.(((....))))))	61.4	-8.71
GCCCGCGAAAGCGACGGC ((((((....)))..)))	54.9	-22.3
GCCCGCGAAAGCGCCGGC ((((((....)))..)))	52.3	-17.5
GCCCGCGAAAGCGTTGGC ((((((....)))..)))	56.2	-23.2
GCCCGGCCGAAAGGCGGC (((..(((....))))))	57.6	-13.2
GCCCGGCGAAAGCAGTGC ((.(.((....)).).))	40.5	-18.2
GCCCGGCGAAAGCATGGC (((..((....))..)))	56	-19
GCCCGGCGAAAGCCCGGC (((.(((....))).)))	60.5	-17.1

— the array DNA melting data of Ke et al. (doi:10.1101/2024.01.08.574731)
